Shown are actives, neighbours in structure and some others; about 1.5% of the full set was active somewhere.
Rin1-Abl PPI inh – human Rin1-Abl interaction inhibition; inhibition, % at 7.35 µM; hit rate 0.4% among 360,000; TR-FRET Rin1/Abl binding, biochemical; in the data active means inhibition above about 5%, passing the limit was not always enough
Tb MetRS inh – blocks T. brucei methionyl-tRNA synthetase activity; purified T. brucei MetRS, ATP depletion, Kinase-Glo luminescence; inhibition, % at 11.9 µM; hit rate 0.4% among 360,000; AID 624268;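 active means inhibition above a per-plate cutoff of the control wells' mean inhibition plus 3 SD, cut at about 5.5% in these data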
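technique = Kinase-Glo luminescence, ATP depletion format | system = purified MetRS (methionyl-tRNA synthetase) enzyme from Trypanosoma brucei | timing = 15 min preincubation, 2 h reaction, all 25 °C | evaluation = percent inhibition versus plate control medians | dosing = single dose, 11.9 µM final nominal, 0.9% final DMSO | also added = substrates ATP, L-methionine and bulk Escherichia coli tRNA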
PKA-R2B act – PKA-R2B complex activation; P22694+P31323; PKA-R2B holoenzyme dissociation, Cy5-IP20 fluorescence polarization; R2B truncated from residue 108, S112A mutant; 0% DMSO only, 100% 113 µM cGMP; activation, % at 11.4 µM; hit rate 0.079% among 340,000;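 active means activation above a cutoff set at the mean over all compounds plus 3 SD, cut at about 18% in these data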;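 further: higher means more holoenzyme dissociation and a rise in polarization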
Target sequence (P31323 whole entry, looked up, other chains not shown, the tested form may be a part): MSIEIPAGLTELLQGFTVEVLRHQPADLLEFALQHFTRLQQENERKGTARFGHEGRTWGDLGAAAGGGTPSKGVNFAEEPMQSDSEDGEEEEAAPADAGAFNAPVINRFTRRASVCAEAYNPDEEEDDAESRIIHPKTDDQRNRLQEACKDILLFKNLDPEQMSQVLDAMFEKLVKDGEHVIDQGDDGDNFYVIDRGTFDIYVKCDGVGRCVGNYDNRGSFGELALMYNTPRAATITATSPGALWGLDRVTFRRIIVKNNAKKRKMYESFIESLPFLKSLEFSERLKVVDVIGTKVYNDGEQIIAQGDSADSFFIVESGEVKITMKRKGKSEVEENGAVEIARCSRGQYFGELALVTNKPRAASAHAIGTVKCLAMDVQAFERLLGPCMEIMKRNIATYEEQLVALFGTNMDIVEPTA
PKA-R1A act – activators of PKA-R1A complex | PKA-R1A dissociation, Cy5-IP20 fluorescence polarization; scaled: DMSO 0%, 113 µM cGMP 100% | P00514+P68181 | AID 504707 | activation, % at 11.4 µM | hit rate 0.083% among 340,000;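 active means percent activation above the mean of all tested compounds plus 3 SD, cut at about 19% in these data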;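 further: higher means more PKAc released from R1A so a rise in polarization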
Cardio protect – protects H9c2 cardiomyocytes from peroxide injury. H2O2 injury protection, ATPLite, 2 h. protection from H2O2 cell death, % at 20 µM. hit rate 0.63% among 360,000. AID 588492;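 active means compounds giving at least 50% protection of heart cells from peroxide-induced death in the single-dose screen, raw or plate-pattern-corrected value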
R2B FP artifact – fluorescence polarization artifact in PKA-R2B activator counter-screen. shares compounds with PKA-R2B act. FP artifact counterscreen. activation, % at 11.4 µM. hit rate 6% among 270; in the data active means activation above about 20%;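 further: Cy5 labelled IP20 peptide probe with compound but no PKA protein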
PKA-R2B confirm – PKA-R2B complex activation, confirmation. shares compounds with PKA-R2B act. fluorescence polarization. activation, % at 11.4 µM. hit rate 9% among 270. AID 504797; in the data active means activation above about 19%
Target sequence (P31323 whole entry, looked up): as the sequence (P31323 whole entry, looked up, other chains not shown, the tested form may be a part) above
R1A FP artifact – fluorescence polarization artifact in PKA-R1A activator counter-screen | Cy5-IP20 peptide alone, fluorescence polarization artifact counterscreen | activation, % at 11.4 µM | AID 504799 | shares compounds with PKA-R1A act | hit rate 7% among 280;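 active means mean activation over triplicate runs exceeds the adjusted cutoff derived for the parent primary screen, cut at about 19% in these data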;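 further: no PKA protein present so any polarization rise reflects compound interference; higher means stronger polarization artifact and likely false positive in parent screen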
PKA-R1A act conf – confirmation of PKA-R1A complex activators; shares compounds with PKA-R1A act; Cy5-IP20 fluorescence polarization, PKA-R1A holoenzyme dissociation; hit rate 9% among 280; activation, % at 11.4 µM;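 active means mean activation over replicate wells exceeds the adjusted hit threshold taken from the earlier primary screen, cut at about 20% in these data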
Rin1-Abl confirm – Rin1-Abl interaction inhibition confirmation | hit rate 49% among 1,300 | shares compounds with Rin1-Abl PPI inh | inhibition, % at 7.35 µM | TR-FRET Rin1-Abl binding, purified proteins
GFP quencher – quenches GFP fluorescence, counter-screen for Rin1-Abl inhibitors; inhibitors/quenchers counterscreen; hit rate 8.5% among 1,300; shares compounds with Rin1-Abl PPI inh; inhibition, % at 6.75 µM;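 further: ABL1-eGFP fusion protein alone without its partner RIN1-SBP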
Large screens that a line does not name were inactive (follow-up assays come after a bar, where shown). Unless noted, no stated cut-off is given here; in the data, active means inhibition above about 6.5%; inactive means the rest.

CC1CCOC(=O)C=CC=CC(=O)OC2CC3OC4C5OC5(C)C(O)CC4(COC(=O)C1O)C2(C)C31CO1 (stereo not drawn)	none
O=C(C1CC(=O)N(C2CCCCCCC2)C1)N1CCC2(CC1)OCCO2 (stereo not drawn)	none
C=C1[C@@H](C)[C@H]2[C@H](Cc3ccccc3)NC(=O)[C@]23OC(=O)/C=C/[C@H](O)CCC[C@@H](C)C/C=C/[C@H]3[C@@H]1O	Cardio protect 79
CCn1nc(-c2ccccc2)nc2c(=O)n(C)c(=O)nc1-2	Rin1-Abl PPI inh 27, Tb MetRS inh 27
O=c1[nH]c(=O)n(Cc2ccco2)c(O)c1C=NCc1cccs1	Cardio protect 54
COc1ccc(-c2nc3ccccc3c(=O)n2-c2ccc(OC)cc2)cc1	none
O=C(CCCc1ccc(N(CCCl)CCCl)cc1)NCc1ccccc1	none
Cc1ccccc1NP(=O)(Oc1ccccc1F)Oc1ccccc1F	Cardio protect 73
COc1ccc(P2(=O)Nc3ccccc3N2)cc1	Cardio protect 53
O=c1[nH]c(=O)n(CCc2ccccc2)c(O)c1C=NC1CC1	none (no result: PKA-R2B act, PKA-R1A act)
CCOC(=O)c1ccccc1NC(=O)c1c(O)[nH]c(=S)[nH]c1=O	PKA-R1A act 19 | R1A FP artifact inactive | PKA-R1A act conf inactive
CC(C)(O)/C=C/C(=O)C(C)(O)C1C(O)CC2(C)C3CC=C4C(C=C(O)C(=O)C4(C)C)C3(C)C(=O)CC12C (stereo not drawn)	none
CCCCn1nc(C)c(C(=O)O)c1Cl	none
C=Cc1cc(OC)c2c(c1)c(=O)oc1c2cc(OC)c2c(O)ccc(C3OC(C)C(O)C(C)(O)C3O)c21 (stereo not drawn)	Rin1-Abl PPI inh 22 | Rin1-Abl confirm inactive | GFP quencher inactive
CC(C)(C)n1nnnc1C(CCc1ccccc1)N1CCC(n2c(=O)[nH]c3ccccc32)CC1 (stereo not drawn)	Rin1-Abl PPI inh 17 (no result: PKA-R2B act, PKA-R1A act) | Rin1-Abl confirm 11 | GFP quencher inactive
COC(=O)C1=C(c2c(C)noc2C)C[C@@H]2CC[C@H]1N2C(=O)NC(C)C	none
NC(=O)C1(N2CCCCC2)CCN(Cc2ccccc2)CC1	Rin1-Abl PPI inh 7.9 | Rin1-Abl confirm inactive | GFP quencher inactive
COC(=O)C(O)(c1ccc(N=Cc2ccccc2O)c(C)c1)C(F)(F)F (stereo not drawn)	none
COc1cccc(OP(=O)(Nc2ccccc2)Oc2cccc(OC)c2)c1	Cardio protect 70
Clc1ccc2c(c1)C(OC1CN3CCC1CC3)c1ccccc1CS2 (stereo not drawn)	Rin1-Abl PPI inh 9.7 | Rin1-Abl confirm inactive | GFP quencher inactive
Cc1c(C(=O)N2CCC3(CC2)OCCO3)oc2ccc(S(=O)(=O)N3CCCCC3)cc12	none
CCCCNC(=O)NC(C(N)=O)P(=O)(OCC)OCC (stereo not drawn)	none
CC/C(=N\N1CCCCCC1)c1c(O)n(-c2ccc(C)cc2)c(=O)[nH]c1=O	none
C[C@]12CC[C@H](O)CC1=CC(=O)C1C2CC[C@]2(C)C(=O)CCC12 (stereo partly drawn)	Rin1-Abl PPI inh 13 | Rin1-Abl confirm inactive | GFP quencher inactive
Cc1sc2nc(COC(=O)Cc3ccccc3)[nH]c(=O)c2c1C	Cardio protect 53
COc1ccc(-n2c(/C=C/c3ccc(O)c(O)c3)nc3ccccc3c2=O)cc1	Cardio protect 57
Cc1ccccc1-n1c(O)c(/C=N/Nc2nc3c(c(=O)n(C)c(=O)n3C)n2C)c(=O)[nH]c1=S	none
O=C(N/N=C/c1c(O)n(CCC2=CCCCC2)c(=S)[nH]c1=O)c1ccccc1	Cardio protect 66
C[C@]12CC[C@@H]3c4ccc(O)c(O)c4CC[C@H]3[C@@H]1CC[C@@H]2O	Cardio protect 121
COc1cc2cc(C(=O)N3CC(COS(C)(=O)=O)c4ccc(O)cc43)[nH]c2c(OC)c1OC (stereo not drawn)	none
C[C@H](N)CN1CCc2ccc(Br)cc21	none
O=C1NC(=O)C2(CCCc3ccc(N(CCCl)CCCl)cc32)N1 (stereo not drawn)	none
COc1ccc(OC)c(NP(=O)(Oc2ccccc2)Oc2ccccc2)c1	none
Cn1cc(C(=O)OCC(=O)N2CCCCC2)c2ccccc21	none
C[C@]12CC[C@H]3[C@@H](CCC4=CC(=O)CC[C@@H]43)[C@@H]1CC[C@@H]2O	none
O=C(Cc1ccccc1)OCCN1CCCCC1	none
Cc1cccc(OP(=O)(Nc2ccc(F)cc2)Oc2cccc(C)c2)c1	none
COC(=O)C1=C(c2c(C)noc2C)C[C@@H]2CC[C@H]1N2C(=O)N1CCCC1	PKA-R1A act 20 | R1A FP artifact inactive | PKA-R1A act conf inactive
CCN(CC)C(=O)Cn1cc(/C=C2\C(=O)NC(=O)N(c3ccccc3F)C2=O)c2ccccc21	none
C/C(=N\Nc1ccccc1)c1c(O)n(C)c(=O)n(C)c1=O	none
CN(C)C1C(=O)C(C(N)=O)=C(O)C2(O)C(=O)C3=C(O)c4c(O)cccc4C(C)(O)C3C(O)C12 (stereo not drawn)	Rin1-Abl PPI inh 25 | Rin1-Abl confirm inactive | GFP quencher inactive
CC1=CC2OC3CC4OC(=O)C=CC=CC(=O)OCCC(C)C(O)C(=O)OCC2(CC1)C4(C)C31CO1 (stereo not drawn)	Cardio protect 57
O=c1[nH]c2ccccc2n1C1CCN(C(CCc2ccccc2)c2nnnn2C2CCCCC2)CC1 (stereo not drawn)	Rin1-Abl PPI inh 27 (no result: PKA-R2B act, PKA-R1A act) | Rin1-Abl confirm 14 | GFP quencher inactive
O=c1c2ccccc2nc(/C=C/c2ccc3c(c2)OCO3)n1-c1ccccc1	none
Cn1c(=O)c2c(nc(N/N=C/c3c(O)n(C4CCCCC4)c(=S)[nH]c3=O)n2C)n(C)c1=O	Cardio protect 68
N#CC1c2ccccc2-n2nncc2CN1S(=O)(=O)c1ccccc1 (stereo not drawn)	Rin1-Abl PPI inh 10 | Rin1-Abl confirm inactive | GFP quencher inactive
O=c1[nH]c2ccccc2n1C1CCN(C(CCc2ccccc2)c2nnnn2Cc2ccccc2)CC1 (stereo not drawn)	none (no result: PKA-R2B act, PKA-R1A act)
CCOc1ccc(N=C2SCCCN2C)cc1	none
C#CCNc1ccncc1S(=O)(=O)NC(=O)NC(C)C	PKA-R2B act 20 | R2B FP artifact inactive | PKA-R2B confirm inactive
CCCN1CCc2cccc3c2[C@H]1Cc1ccc(O)c(O)c1-3	Rin1-Abl PPI inh 12, Cardio protect 51 | Rin1-Abl confirm inactive | GFP quencher 8.6
CC(C)(C)c1ccc(O)c(N=Cc2c(O)ccc3ccccc23)c1	Cardio protect 51
O=P(Nc1ccccc1)(Oc1ccccc1)Oc1ccccc1	Cardio protect 54

Screens from PubChem.
